Experimental data published in ChEMBL document CHEMBL1158182, “Antifungal activity of chalcones: a mechanistic study using various yeast strains” (Eur J Med Chem, 2008).

Columns and labels:
Type in all cases: functional
Ogataea angusta [1] = test: Antifungal activity against Hansenula polymorpha D22 with arg1/arg1 ade1/ADE1 leu2/leu2 URA3/ura3 CYS1/cys1 genotype by agar dilution method
Procedure, shortened: (§1)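 H. polymorpha strains were tested by agar dilution on rich YPD agar at 37 °C. Compound stocks in 96% EtOH were mixed into the medium to give […]. Cells were suspended in water, serially diluted to 10^9, 10^7, 10^5 and 10^3 cells/ml, and applied to the agar with a metal replicator. MIC was read from growth.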

Kluyveromyces lactis [2] = test: Antifungal activity against Kluyveromyces lactis 2-19B with MATalpha ura lys arg genotype by agar dilution method
Procedure, shortened: (§2)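 S. cerevisiae and K. lactis strains were tested by agar dilution on rich YPD agar at 30 °C. Compound stocks in 96% EtOH were added to the medium to give […]. Cells were suspended in water, serially diluted to 10^9–10^3 cells/ml, and plated with a metal replicator. MIC was read from growth.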

Ogataea angusta [3] = test: Antifungal activity against Hansenula polymorpha WT2 with ade1 met6 genotype by agar dilution method; procedure, shortened: as §1
Ogataea angusta [4] = test: Antifungal activity against Hansenula polymorpha AS1 with arg1 gsh2delta genotype by agar dilution method; procedure, shortened: as §1
Ogataea angusta [5] = test: Antifungal activity against Hansenula polymorpha CD1 with ade1 leu2 cds1 genotype by agar dilution method; procedure, shortened: as §1
Saccharomyces cerevisiae [6] = test: Antifungal activity against haploid Saccharomyces cerevisiae FY4 by agar dilution method; procedure, shortened: as §2
Ogataea angusta [7] = test: Antifungal activity against Hansenula polymorpha M4 with met4 genotype by agar dilution method; procedure, shortened: as §1
Ogataea angusta [8] = test: Antifungal activity against Hansenula polymorpha 2b with arg1 ade1 leu2 genotype by agar dilution method; procedure, shortened: as §1
Ogataea angusta [9] = test: Antifungal activity against Hansenula polymorpha WT1 with ade1 ura3 genotype by agar dilution method; procedure, shortened: as §1
Ogataea angusta [10] = test: Antifungal activity against Hansenula polymorpha AU05 with ade3 ura3 genotype by agar dilution method; procedure, shortened: as §1
Saccharomyces cerevisiae [11] = test: Antifungal activity against diploid Saccharomyces cerevisiae 1a by agar dilution method; procedure, shortened: as §2
Ogataea angusta [12] = test: Antifungal activity against Hansenula polymorpha R3 with rgh3 genotype by agar dilution method; procedure, shortened: as §1
Saccharomyces cerevisiae [13] = test: Antifungal activity against haploid Saccharomyces cerevisiae 1169 by agar dilution method; procedure, shortened: as §2
Ogataea angusta [14] = test: Antifungal activity against Hansenula polymorpha MC1 with met2 cys1 genotype by agar dilution method; procedure, shortened: as §1
Ogataea angusta [15] = test: Antifungal activity against Hansenula polymorpha 2a with arg1 leu2 ura3 cys1 genotype by agar dilution method; procedure, shortened: as §1
Ogataea angusta [16] = test: Antifungal activity against Hansenula polymorpha CD2 with ade1 leu2 cds2 genotype by agar dilution method; procedure, shortened: as §1
Saccharomyces cerevisiae [17] = test: Antifungal activity against haploid Saccharomyces cerevisiae 2180 by agar dilution method; procedure, shortened: as §2
Ogataea angusta [18] = test: Antifungal activity against Hansenula polymorpha CRD2 with leu2 CDR2 genotype by agar dilution method; procedure, shortened: as §1
Saccharomyces cerevisiae [19] = test: Antifungal activity against haploid Saccharomyces cerevisiae YSH1171 by agar dilution method; procedure, shortened: as §2
Kluyveromyces lactis [20] = test: Antifungal activity against Kluyveromyces lactis 1-6A with MATalpha uraA lys arg genotype by agar dilution method; procedure, shortened: as §2
Ogataea angusta [21] = test: Antifungal activity against Hansenula polymorpha M2 with met2 genotype by agar dilution method; procedure, shortened: as §1
Kluyveromyces lactis [22] = test: Antifungal activity against Kluyveromyces lactis 2-18B with MATalpha metA1 ura3 leu2 genotype by agar dilution method; procedure, shortened: as §2
Saccharomyces cerevisiae [23] = test: Antifungal activity against diploid Saccharomyces cerevisiae 29a by agar dilution method; procedure, shortened: as §2
Saccharomyces cerevisiae [24] = test: Antifungal activity against haploid Saccharomyces cerevisiae 10560-6B by agar dilution method; procedure, shortened: as §2
Saccharomyces cerevisiae [25] = test: Antifungal activity against haploid Saccharomyces cerevisiae YSH1170 by agar dilution method; procedure, shortened: as §2
Ogataea angusta [26] = test: Antifungal activity against Hansenula polymorpha CD3 with ade1 leu2 cds3 genotype by agar dilution method; procedure, shortened: as §1
Saccharomyces cerevisiae [27] = test: Antifungal activity against haploid Saccharomyces cerevisiae 1S by agar dilution method; procedure, shortened: as §2
Saccharomyces cerevisiae [28] = test: Antifungal activity against haploid Saccharomyces cerevisiae Sigma 1278b by agar dilution method; procedure, shortened: as §2

Measured: MIC

COc1cc(/C=C/C(=O)c2ccc(Cl)cc2)ccc1O
> 40 µg/mL: all assays above

O=C(/C=C/C=C/c1ccccc1)c1ccc(Cl)cc1
> 40 µg/mL: all assays above

COc1cccc(/C=C/C(=O)c2ccc(Cl)cc2)c1O
> 40 µg/mL: all assays above

O=C(/C=C/c1ccc(O)c(O)c1)c1ccccc1
> 40 µg/mL: all assays above

O=C(/C=C/c1ccc(O)c(O)c1)c1ccc(Cl)cc1
> 40 µg/mL: all assays above

O=C(/C=C/c1ccc(O)cc1)c1ccccc1 [4-HYDROXYCHALCONE]
> 40 µg/mL: all assays above

O=C(/C=C/c1ccc(Cl)cc1)c1ccc(Cl)cc1 [4',4-DICHLOROCHALCONE]
> 40 µg/mL: all assays above

COc1cc(/C=C/C(=O)c2ccc(Cl)cc2)cc(OC)c1O
> 40 µg/mL: all assays above

CC(=O)Nc1ccc(/C=C/C(=O)c2ccc(Cl)cc2)cc1
> 40 µg/mL: all assays above

N#Cc1ccc(/C=C/C(=O)c2ccc(Cl)cc2)cc1
> 40 µg/mL: all assays above
